Test results taken from ChEMBL document CHEMBL4477169, “Vestitol Isolated from Brazilian Red Propolis Inhibits Neutrophils Migration in the Inflammatory Process: Elucidation of the Mechanism of Action” (J Nat Prod, 2016).
Active and inactive are the calls of the source. The calls are words filed in the database; no cut-off is given here.

Legend:
Mus musculus [1] = assay: Antiinflammatory activity in C57BL/6 mouse assessed as reduction in LPS-induced neutrophil migration in peritoneal activity at 1 to 10 mg/kg, sc dosed 30 mins prior LPS challenge measured after 6 hrs post LPS challenge using Neubauer chamber by optical microscopic analysis; type: functional, organism-based
Procedure, shortened: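 Male SPF C57BL/6 mice (20−22 g) dosed sc (1, 3 or 10 mg/kg) 30 min before ip LPS (300 ng/cavity). Killed at 6 h; cavity washed with 3 mL PBS/1 mM EDTA. Total cells counted in a Neubauer chamber; differential count of 100 cells on Panotic-stained cytospins at 1000×. Neutrophils per cavity, mean ± SEM, n = 4−5.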

Mus musculus [2] = assay: Antiinflammatory activity in C57BL/6 mouse assessed as reduction in CXCL1/KC release in peritoneal cavity at 10 mg/kg, sc dosed 30 mins prior LPS challenge measured after 3 hrs post LPS challenge by ELISA; type: functional, organism-based
Procedure, shortened: (§1)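 Male SPF C57BL/6 mice (20−22 g) given sc vehicle or test agent 30 min before ip LPS (300 ng/cavity, in saline) or mBSA (30 μg/cavity) in mBSA-immunized mice. Peritoneal fluid collected after 1.5 or 3 h. TNF-α, IL-1β, CXCL1/KC and CXCL2/MIP-2 measured by ELISA, expressed as pg/mL. Mean ± SEM, n = 4−5, Tukey's test.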

Mus musculus [3] = assay: Antiinflammatory activity in C57BL/6 mouse assessed as reduction in CXCL2/MIP-2 release in peritoneal cavity at 10 mg/kg, sc dosed 30 mins prior LPS challenge measured after 3 hrs post LPS challenge by ELISA; type: functional, organism-based; procedure, shortened: as §1
Mus musculus [4] = assay: Antiinflammatory activity in C57BL/6 mouse assessed as reduction in LPS-induced leukocyte adhesion in mesenteric venules at 10 mg/kg, sc dosed 30 mins prior LPS-challenge measured after 2 to 4 hrs post LPS challenge by intravital microscopy; type: functional, organism-based
Procedure, shortened: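 Mice dosed sc 30 min before ip LPS (300 ng/cavity). Animals anesthetized 2 or 4 h after the stimulus and mesentery exposed on a 37 °C thermostatted plate. Post-capillary venules of 10−18 μm diameter imaged. Rolling leukocytes counted over 10 min; cells stationary >30 s scored adherent. Five fields per animal. Mean ± SEM, n = 4−5.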

BMDM [5] = assay: Antiinflammatory activity in LPS-stimulated mouse bone marrow macrophages assessed as reduction in CXCL1/KC release at 1 to 10 uM pre-incubated for 30 mins prior LPS challenge measured after 4 hrs by ELISA; type: functional, cell-based
Procedure, shortened: (§2)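 Femur/tibia bone marrow cells differentiated 7 days at 37 °C, 5% CO2 in RPMI with 10% FBS, penicillin, L-glutamine and 20% L929 supernatant. Macrophages seeded at 2 × 10^5/well and adhered 2 h. Pre-treated 30 min (1, 3 or 10 μM), then LPS 10 ng/mL for 4 h. Supernatant CXCL1/KC and CXCL2/MIP-2 measured by ELISA (pg/mL).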

BMDM [6] = assay: Antiinflammatory activity in LPS-stimulated mouse bone marrow macrophages assessed as reduction in CXCL2/MIP-2 release at 1 to 10 uM pre-incubated for 30 mins prior LPS challenge measured after 4 hrs by ELISA; type: functional, cell-based; procedure, shortened: as §2
[7] = Induction of apoptosis in mouse bone marrow macrophages assessed as viable cells at 10 uM measured after 4 hrs by Annexin V-FITC/propidium iodide staining-based flow cytometry (reference value: 92 %); type: cell-based, BMDM; conditions: read-out: Activity
Mus musculus [8] = assay: Antiinflammatory activity in C57BL/6 mouse assessed as reduction in CXCL1/KC release in peritoneal cavity at 10 mg/kg, sc dosed 30 mins prior mBSA challenge measured after 3 hrs post mBSA challenge by ELISA; type: functional, organism-based; procedure, shortened: as §1
[9] = Induction of apoptosis in mouse bone marrow macrophages assessed as early apoptotic cells at 10 uM measured after 4 hrs by Annexin V-FITC/propidium iodide staining-based flow cytometry (reference value: 5.03 %); type: cell-based; conditions: bmdm
[10] = Induction of apoptosis in mouse bone marrow macrophages assessed as late apoptotic cells at 10 uM measured after 4 hrs by Annexin V-FITC/propidium iodide staining-based flow cytometry (reference value: 2.29 %); type: cell-based; conditions: bmdm
[11] = Induction of apoptosis in mouse bone marrow macrophages assessed as necrotic cells at 10 uM measured after 4 hrs by Annexin V-FITC/propidium iodide staining-based flow cytometry (reference value: 0.69 %); type: cell-based; conditions: bmdm
Mus musculus [12] = assay: Antiinflammatory activity in specific-pathogen free C57BL/6 mouse assessed as reduction in LPS-induced neutrophil migration in peritoneal activity at 10 mg/kg, sc dosed 15 mins prior LPS challenge measured after 6 hrs post LPS challenge by optical microscopic analysis; type: functional, organism-based
Procedure, shortened: (§3)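 Wild-type C57BL/6 or iNOS−/− male mice dosed sc (10 mg/kg), then ip LPS (300 ng/cavity) 15 min later. Killed at 6 h; peritoneal cavity washed. Total and differential cell counts done. Mean ± SEM, n = 4−5, Tukey's test.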

Mus musculus [13] = assay: Antiinflammatory activity in iNOS-/- mouse assessed as reduction in LPS-induced neutrophil migration in peritoneal activity at 10 mg/kg, sc dosed 15 mins prior LPS challenge measured after 6 hrs post LPS challenge by optical microscopic analysis; type: functional, organism-based; procedure, shortened: as §3
Neutrophil [14] = assay: Reduction in CXCL2/MIP2-induced chemotaxis in mouse bone marrow neutrophils at 3 and 10 uM pre-treated for 30 mins prior CXCL2/MIP2-challenge measured after 60 mins using Boyden's chamber by chemotaxis assay; type: functional, cell-based
Procedure, shortened: (§4)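 Percoll-isolated bone marrow neutrophils (1 × 10^6 cells/mL) pre-incubated 30 min at 37 °C, 5% CO2 (1, 3 or 10 μM). Boyden chamber with 5-μm membrane; CXCL2/MIP-2 30 ng/mL or LTB4 in 0.01% RPMI-BSA as chemoattractant, RPMI-BSA as negative control. Migration 60 min. Panotic-stained cells averaged over 5 fields at 1000×; triplicate, n = 3−4.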

Mus musculus [15] = organism: Mus musculus; assay: Reduction in LTB4-induced chemotaxis in mouse bone marrow neutrophils at 3 and 10 uM pre-treated for 30 mins prior LTB4-challenge measured after 60 mins using Boyden's chamber by chemotaxis assay; type: functional; procedure, shortened: as §4
[16] = Induction of apoptosis in mouse bone marrow neutrophils assessed as viable cells at 10 uM measured after 4 hrs by Annexin V-FITC/propidium iodide staining-based flow cytometry (reference value: 90.8 %); type: cell-based, Neutrophil; conditions: read-out: Activity
Neutrophil [17] = assay: Induction of apoptosis in mouse bone marrow neutrophils assessed as early apoptotic cells at 10 uM measured after 4 hrs by Annexin V-FITC/propidium iodide staining-based flow cytometry (reference value: 3.49 %); type: cell-based
Neutrophil [18] = assay: Induction of apoptosis in mouse bone marrow neutrophils assessed as late apoptotic cells at 10 uM measured after 4 hrs by Annexin V-FITC/propidium iodide staining-based flow cytometry (reference value: 4.8 %); type: cell-based
Neutrophil [19] = assay: Induction of apoptosis in mouse bone marrow neutrophils assessed as necrotic cells at 10 uM measured after 4 hrs by Annexin V-FITC/propidium iodide staining-based flow cytometry (reference value: 0.898 %); type: cell-based
Neutrophil [20] = assay: Reduction of calcium influx in CXCL2/MIP2-induced mouse bone marrow neutrophils at 10 uM measured after 30 mins by Fluo 3-AM dye-based analysis; type: functional, cell-based
Procedure, shortened: (§5)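 Bone marrow neutrophils (1 × 10^6/mL) loaded with Fluo 3-AM for 40 min at 37 °C, 5% CO2, then incubated 30 min with 10 μM. Plated at 2 × 10^5 cells/well. CXCL2/MIP-2 (30 ng/mL) or LTB4 added automatically in a FlexStation 3 microplate reader and calcium influx fluorescence recorded.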

Neutrophil [21] = assay: Reduction of calcium influx in LTB4-induced mouse bone marrow neutrophils at 10 uM measured after 30 mins by Fluo 3-AM dye-based analysis; type: functional, cell-based; procedure, shortened: as §5
Neutrophil [22] = assay: Effect on CXCR2 expression in mouse bone marrow neutrophils at 10 uM measured after 1.5 hrs by flow cytometric analysis; type: functional, cell-based
Procedure, shortened: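 Percoll-isolated (72%/65%) bone marrow neutrophils (1 × 10^6 cells/mL, ~95% pure) incubated 1.5 h with 10 μM. Stained 20 min at 4 °C with APC-anti-Ly6G (1:200) and PE-anti-CXCR2 (1:50). Fixed in PBS/2% formaldehyde; two-color flow cytometry. Mean ± SEM, n = 3−4.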

Mus musculus [23] = assay: Antiinflammatory activity in C57BL/6 mouse assessed as reduction in CXCL2/MIP-2 release in peritoneal cavity at 10 mg/kg, sc dosed 30 mins prior mBSA challenge measured after 3 hrs post mBSA challenge by ELISA; type: functional, organism-based; procedure, shortened: as §1
Mus musculus [24] = assay: Antiinflammatory activity in C57BL/6 mouse assessed as reduction in LPS-induced leukocyte rolling in mesenteric venules at 10 mg/kg, dosed 30 mins prior LPS-challenge measured by intravital microscopy
Mus musculus [25] = assay: Antiinflammatory activity in C57BL/6 mouse assessed as reduction in TNFalpha release in peritoneal cavity at 10 mg/kg, sc dosed 30 mins prior LPS challenge measured after 1.5 hrs post LPS challenge by ELISA
Mus musculus [26] = assay: Antiinflammatory activity in C57BL/6 mouse assessed as reduction in IL1-beta release in peritoneal cavity at 10 mg/kg, sc dosed 30 mins prior mBSA challenge measured after 3 hrs post mBSA challenge by ELISA
Mus musculus [27] = assay: Antiinflammatory activity in C57BL/6 mouse assessed as reduction in mBSA-induced neutrophil migration in peritoneal activity at 1 to 10 mg/kg, sc dosed 21 days after immunization 15 mins prior to mBSA challenge measured after 6 hrs post mBSA challenge using Neubauer chamber by cell counting method

With `COc1ccc([C@H]2COc3cc(O)ccc3C2)c(O)c1` the Activity (Mus musculus [1]) was “Active”, the Activity (Mus musculus [2]) was “Active” and the Activity (Mus musculus [3]) was “Active”. The Activity (Mus musculus [4]) was “Active”, the Activity (BMDM [5]) was “Active” and the Activity (BMDM [6]) was “Active”. The viability at 4 h, 10 µM [7] was 89%, the Activity (Mus musculus [8]) was “Active” and the Activity [9] was 6.62%. The Activity [10] was 3.35%, the Activity [11] was 1.03% and the Activity (Mus musculus [12]) was “Active”. For the same molecule, the Activity (Mus musculus [13]) was “Active”, the Activity (Neutrophil [14]) was “Active” and the Activity (Mus musculus [15]) was “Active”. It also gave a viability at 4 h, 10 µM [16] of 93.8%, an Activity (Neutrophil [17]) of 2.93% and an Activity (Neutrophil [18]) of 2.72%. The Activity (Neutrophil [19]) was 0.546%, the Activity (Neutrophil [20]) was “Active” and the Activity (Neutrophil [21]) was “Active”. The Activity (Neutrophil [22]) was “inactive”, the Activity (Mus musculus [23]) was “Active” and the Activity (Mus musculus [24]) was “Active”. The Activity (Mus musculus [25]) was “inactive”, the Activity (Mus musculus [26]) was “inactive” and the Activity (Mus musculus [27]) was “Active”.
